Assay results gathered from unrelated publications.
Protocols differ between the studies behind these lines.
Target: Adenosine receptor A2a (ADORA2A, Homo sapiens, UniProt P29274)

O=c1ccc2ccccc2o1 — inhibition (ligand displacement; radioligand; 10 µM): -4.26%
CC(C)Cn1cnc2c(N)nc3ccccc3c21 — inhibition (ligand displacement; radioligand; 10 µM): 89%
Clc1ccc2c(C3CCN(CCc4c[nH]c5ccccc45)CC3)c[nH]c2c1 — inhibition (ligand displacement; radioligand; 10 µM): -12%
CC(C)N1CCC[C@H]1CNC(=O)c1cn(C2CCCC2)c(=O)c2c1c1ccccc1n2C — inhibition (ligand displacement; radioligand; 10 µM): 6%
OC[C@@]12C[C@@H]1[C@@H](n1cnc3c(NC(C4CCCC4)C4CCCC4)nc(Cl)cc31)[C@H](O)[C@@H]2O — inhibition (ligand displacement; radioligand; 10 µM): -12%
C[C@H](C(=O)N[C@H]1COc2ccccc2[C@@H]1S(C)(=O)=O)c1ccc(F)cc1 — inhibition (cell-free assay; 10 µM): 1%
COc1ccc(S(=O)(=O)N2CCCCC2)cc1C — inhibition (ligand displacement; radioligand; 10 µM): < 30%
COCc1c(-c2cc3cc(C)cc(OC)c3s2)c2c(N)ncnn2c1CN1CCNC(=O)C1 — inhibition (ligand displacement; radioligand; 10 µM): 7%
c1ccc(C(NCCNC(c2ccccc2)c2ccccc2)c2ccccc2)cc1 — inhibition (cell-free assay; 10 µM): 12%
OC[C@@]12C[C@@H]1[C@@H](n1cnc3c(NC(C4CCCC4)C4CCCC4)nc(Cl)nc31)[C@H](O)[C@@H]2O — inhibition (ligand displacement; radioligand; 10 µM): 24%
CCN(CC)CCCC[C@H](NC(=O)[C@H](CC(C)C)NC(=O)[C@H](C)NC(=O)[C@H](Cc1ccccc1)NC(=O)c1ccc(C(C)(C)C)cc1)C(=O)N[C@@H](CO)C(=O)OC — remaining binding (ligand displacement; radioligand; 10 µM): 102%
Nc1ncc(-c2nc(N3CCOCC3)nc(N3CCOCC3)n2)c(C(F)F)n1 — remaining signal (cell-free assay; radioligand; 10 µM): 93.3%
O=C(Nc1cccnn1)N1CCN([C@@H]2CCOc3cc(C(F)(F)F)ccc32)CC1 — inhibition (ligand displacement; 20 µM): 15%
